Assay results published in ChEMBL document CHEMBL2321827, “Allopregnanolone and pregnanolone analogues modified in the C ring: synthesis and activity” (J Med Chem, 2013).

Tests used:
Type in all cases: cell-based
[1] = Stimulation of [3H]flunitrazepam binding to GABA type A receptor in mouse primary cortical neurons after 30 mins by liquid scintillation counting analysis; details: cerebral cortex neuron
Summary of the method: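 Cortical neurons from E16 mouse embryos, cultured 7–9 days with FUdR/uridine against glia, then washed in HEPES buffer pH 7.3. Intact cells were incubated with 1.3–2.0 nM [3H]flunitrazepam and compound (1 nM–300 μM, ≥6 concentrations, triplicate, final DMSO 100 μM) for 30 min at 25 °C. Nonspecific binding used 20 μM diazepam. EC50 came from a sigmoid fit, mean ± sd, n = 2–4.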

[2] = test system: Cerebral cortex neuron; assay: Stimulation of [3H]flunitrazepam binding to GABA type A receptor in mouse primary cortical neurons at 100 uM after 30 mins by liquid scintillation counting analysis relative to allopregnanolone
Summary of the method: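 Intact E16 mouse cortical neurons cultured 7–9 days, washed in HEPES pH 7.3, then incubated 30 min at 25 °C with 1.3–2.0 nM [3H]flunitrazepam and 100 μM compound in triplicate. Nonspecific binding was defined with 20 μM diazepam and radioactivity counted by scintillation. Binding increase is given as % of the maximal effect of 60 μM allopregnanolone, mean ± sd, n = 2–4.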

[3] = test system: Cerebral cortex neuron; assay: Stimulation of [3H]flunitrazepam binding to GABA type A receptor in primary cortical neurons relative to allopregnanolone

Row | SMILES | EC50 [1] [µM] | Emax [2] [%] | Activity [3] [%]
1 | CC(=O)[C@H]1CC[C@H]2[C@@H]3CC[C@@H]4C[C@@](O)(C#Cc5ccccc5)CC[C@]4(C)[C@H]3[C@](O)(C#Cc3ccccc3)C[C@]12C | > 100 | 0 | 
2 | CC(=O)[C@H]1CC[C@H]2[C@@H]3CC[C@H]4C[C@H](O)CC[C@]4(C)[C@H]3C[C@@H](O)[C@]12C | 173 | 28 | 
3 | CC(=O)[C@H]1CC[C@H]2[C@@H]3CC[C@H]4C[C@H](O)CC[C@]4(C)[C@H]3C[C@H](O)[C@]12C | 46 | 60 | 
4 | C#C[C@]1(O)C[C@]2(C)[C@@H](C(C)=O)CC[C@H]2[C@@H]2CC[C@@H]3C[C@H](O)CC[C@]3(C)[C@H]21 | 14 | 91 | 
5 | C#C[C@@]1(O)CC[C@@]2(C)[C@H](CC[C@H]3[C@@H]4CC[C@H](C(C)=O)[C@@]4(C)C[C@@](O)(C#C)[C@@H]32)C1 | 75 | 61 | 
6 | CC(=O)[C@H]1CC[C@H]2[C@@H]3CC[C@@H]4C[C@H](O)CC[C@]4(C)[C@H]3[C@](O)(C#Cc3ccccc3)C[C@]12C | 1.2 | 116 | 
7 | C=C1C[C@]2(C)[C@@H](C(C)=O)CC[C@H]2[C@@H]2CC[C@H]3C[C@H](O)CC[C@]3(C)[C@@H]12 | 1.2 | 102 | 
8 | CC(=O)[C@H]1CC[C@H]2[C@@H]3CC[C@@H]4C[C@H](O)CC[C@]4(C)[C@H]3C(=O)C[C@]12C [RENANOLONE] | 94 | 42 | 
9 | CC(=O)[C@H]1CC[C@H]2[C@@H]3CC[C@@H]4C[C@H](O)CC[C@]4(C)C3=C(C)C[C@]12C | 3 | 97 | 
10 | CC(=O)[C@H]1CC[C@H]2[C@@H]3CC[C@H]4C[C@H](O)CC[C@]4(C)[C@H]3[C@@H](O)C[C@]12C | 32 | 117 | 
11 | CC(=O)[C@H]1CC[C@H]2[C@@H]3CC[C@H]4C[C@H](N)CC[C@]4(C)[C@H]3CC[C@]12C |  |  | 56
12 | C#C[C@]1(O)C[C@]2(C)[C@@H](C(C)=O)CC[C@H]2[C@@H]2CC[C@H]3C[C@H](O)CC[C@]3(C)[C@H]21 | 32 | 87 | 
13 | CC(=O)[C@H]1CC[C@H]2[C@@H]3CC[C@@H]4C[C@H](O)CC[C@]4(C)[C@H]3[C@H](O)C[C@]12C | 71 | 43 | 
14 | CC(=O)[C@H]1CC[C@H]2[C@@H]3CC[C@H]4C[C@H](O)CC[C@]4(C)[C@H]3C=C[C@]12C | 7.4 | 67 | 
15 | CC(=O)[C@H]1CC[C@H]2[C@@H]3CC[C@H]4C[C@H](O)CC[C@]4(C)[C@H]3C(=O)C[C@]12C [ALFAXALONE] | 4.6 | 92 | 
16 | CC(=O)[C@H]1CC[C@H]2[C@@H]3CC[C@H]4C[C@H](O)CC[C@]4(C)[C@H]3[C@@H](N)C[C@]12C | 5.9 | 140 | 
17 | CC(=O)[C@H]1CC[C@H]2[C@@H]3CC[C@H]4C[C@H](O)CC[C@]4(C)[C@H]3C[C@@H](N)[C@]12C | > 300 | 0 | 
18 | CC(=O)[C@H]1CC[C@H]2[C@@H]3CC[C@@H]4C[C@H](O)CC[C@]4(C)[C@H]3[C@@H](O)C[C@]12C | > 300 | 25 | 
19 | CC(=O)[C@H]1CC[C@H]2[C@@H]3CC[C@H]4C[C@H](O)CC[C@]4(C)[C@H]3[C@H](O)C[C@]12C | > 300 | 28 | 
20 | CC(=O)N[C@@H]1C[C@H]2[C@@H](CC[C@H]3C[C@H](O)CC[C@@]32C)[C@@H]2CC[C@H](C(C)=O)[C@@]12C | > 100 | 0 | 
21 | CC(=O)[C@H]1CC[C@H]2[C@@H]3CC[C@H]4C[C@H](O)CC[C@]4(C)[C@H]3[C@H](N)C[C@]12C | 154 | 45 | 
22 | CC(=O)[C@H]1CC[C@H]2[C@@H]3CC[C@@H]4C[C@H](O)CC[C@]4(C)[C@H]3[C@@H](C)C[C@]12C | 14 | 71 | 
23 | CC(=O)[C@H]1CC[C@H]2[C@@H]3CC[C@H]4C[C@H](O)CC[C@]4(C)[C@H]3[C@@H](C)C[C@]12C | 8 | 97 | 
24 | CC(=O)[C@H]1CC[C@H]2[C@@H]3CC[C@H]4C[C@H](O)CC[C@]4(C)[C@H]3[C@@H]3O[C@@H]3[C@]12C | > 300 | 9 | 
25 | C=C1C[C@]2(C)[C@@H](C(C)=O)CC[C@H]2[C@@H]2CC[C@@H]3C[C@H](O)CC[C@]3(C)[C@@H]12 | 37.5 | 28 | 
